What was measured:
MG63.3 cells [1] = assay: Ex vivo lung culture metastatic outgrowth, MG63.3; assay type: cell-based, human
Summary of the method: (§1)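 Tumor cells were tail-vein injected, and lung sections were then cultured ex vivo. K7M2 cells were grown in female BALB/c mice and MG63.3 in female SCID-beige mice, 8-10 weeks old. Culture media held a final 0.1uM or 1uM rapamycin, or volume-matched DMSO, refreshed every 2 days. Eight sections were imaged per condition. Burden was total GFP+ area per section normalised to day 0.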

K7M2 cells [2] = assay: Ex vivo lung culture metastatic outgrowth, K7M2; assay type: cell-based, murine
Summary of the method: as §1

K7M2 cells [3] = assay: In vitro ds-SL-mCherry reporter expression; assay type: cell-based, murine; conditions: 1μM rapamycin, 5 days in culture (Fig 4A)
MG63.3 cells [4] = assay: Spontaneous; assay type: in vivo, human; conditions: orthotopically injected MG63.3 cells, 5mg/kg daily IP (Fig 6D)
Summary of the method: (§2)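 Cells were injected para-osseously into the proximal tibia: K7M2 into female BALB/c mice, human lines into female SCID-beige mice, 8-10 weeks old; MNNG at 1x10^6 cells. Mice received 5mg/kg IP rapamycin or vehicle daily, 5 days/week. Tumours were measured every 3-4 days and limbs amputated at 1.5-1.7 cm3. Survival ran from amputation, with metastasis confirmed at necropsy; Kaplan-Meier analysis, Gehan-Breslow-Wilcoxon test.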

MNNG cells = assay: Spontaneous; assay type: in vivo, human; conditions: orthotopically injected MNNG cells, 5mg/kg daily IP (Fig 6E)
Summary of the method: as §2

[5] = system: phosphorylation of p70S6K (Thr389); assay: Immunoblot for phospho- and total p70S6K in K7M2 cells; assay type: cell-based, murine; conditions: concentrations as low as 0.1μM, 4 hours, immunoblot (Fig 3A)
[6] = Single rapamycin dose pharmacokinetic study, whole blood levels; assay type: in vivo, mice
Summary of the method: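 Naive female athymic nude mice, 8-10 weeks old, received a single 5mg/kg IP dose (n=3 per condition). Whole blood was sampled at 0, 1, 2, 6, 24 and 48 h and quantified by validated LC/MS/MS. Parameters were derived noncompartmentally: Cmax and trough read directly from the data, AUC by the log-linear trapezoidal method.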

K7M2 cells [7] = assay: Spontaneous; assay type: in vivo, murine; conditions: orthotopically injected K7M2 cells, 5mg/kg daily IP (Fig 6C)
Summary of the method: as §2

MG63.3 cells [8] = assay: In vitro ds-SL-mCherry reporter expression; assay type: cell-based, human; conditions: 1μM rapamycin, 5 days in culture (Fig 4B)
[9] = system: phosphorylation of p70S6K (Thr389); assay: Immunoblot for phospho- and total p70S6K in MG63.3 cells; assay type: cell-based, human; conditions: concentrations as low as 0.1μM, 4 hours, immunoblot (Fig 3A)

## CO[C@H]1C[C@@H]2CC[C@@H](C)[C@@](O)(O2)C(=O)C(=O)N2CCCC[C@H]2C(=O)O[C@H]([C@H](C)C[C@@H]2CC[C@@H](O)[C@H](OC)C2)CC(=O)[C@H](C)/C=C(\C)[C@@H](O)[C@@H](OC)C(=O)[C@H](C)C[C@H](C)/C=C/C=C/C=C/1C [rapamycin]
MG63.3 cells [1]; MG63.3, 0.1μM rapamycin (Fig 5D, 5E)
  metastatic outgrowth in ex vivo lung culture: robustly inhibited metastatic outgrowth
MG63.3 cells [1]; MG63.3, 1μM rapamycin (Fig 5D, 5E)
  metastatic outgrowth in ex vivo lung culture: robustly inhibited metastatic outgrowth
K7M2 cells [2]; K7M2, 0.1μM rapamycin (Fig 5B, 5C)
  metastatic outgrowth in ex vivo lung culture: robustly inhibited metastatic outgrowth
K7M2 cells [2]; K7M2, 1μM rapamycin (Fig 5B, 5C)
  metastatic outgrowth in ex vivo lung culture: robustly inhibited metastatic outgrowth
K7M2 cells [3]
  effect on ds-SL-mCherry reporter expression in vitro: no effect on reporter expression
MG63.3 cells [4]
  survival of mice from time of limb amputation: significantly prolonged survival
MNNG cells
  survival of mice from time of limb amputation: significantly prolonged survival
[5]
  inhibition of phosphorylation of p70S6K: effectively inhibited phosphorylation of p70S6K
[6]; mice, 5mg/kg IP, noncompartmental methods, predicted sufficient to inhibit p70S6K phosphorylation and exert anti-metastatic activities
  AUC/dose equivalent value: 3,555 [ng*hr/ml]/[mg/kg]
[6]; naïve mice, single IP dose of 5mg/kg, for 24hrs (Fig 3C)
  whole blood concentration maintained: above 0.1 μM
K7M2 cells [7]
  survival of mice from time of limb amputation: significantly prolonged survival
MG63.3 cells [8]
  effect on ds-SL-mCherry reporter expression in vitro: no effect on reporter expression
[9]
  inhibition of phosphorylation of p70S6K: effectively inhibited phosphorylation of p70S6K

— PMC5161706 (Clinical cancer research : an official journal of the …, 2016)
